From PubChem
In the library only some 2.3% were active in any assay of this set; here they are far more common.
TRPC4 PAM – TRPC4 (mouse) allosteric potentiation; Q9QUQ5; HEK293 TRPC4beta/mu-opioid, DAMGO EC20, Fluo-4 Ca2+ flux; stronger effect = higher value; B-score at 10 µM; actives 0.42% (n = 310,000); AID 2227;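 active = B-score of calcium response area above 5 SD of library B-scores, with initial fluorescence ratio within 5 SD of library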;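 also: B-score of integrated fluorescence ratio over time as area under calcium response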
Target sequence (Q9QUQ5 whole entry, looked up): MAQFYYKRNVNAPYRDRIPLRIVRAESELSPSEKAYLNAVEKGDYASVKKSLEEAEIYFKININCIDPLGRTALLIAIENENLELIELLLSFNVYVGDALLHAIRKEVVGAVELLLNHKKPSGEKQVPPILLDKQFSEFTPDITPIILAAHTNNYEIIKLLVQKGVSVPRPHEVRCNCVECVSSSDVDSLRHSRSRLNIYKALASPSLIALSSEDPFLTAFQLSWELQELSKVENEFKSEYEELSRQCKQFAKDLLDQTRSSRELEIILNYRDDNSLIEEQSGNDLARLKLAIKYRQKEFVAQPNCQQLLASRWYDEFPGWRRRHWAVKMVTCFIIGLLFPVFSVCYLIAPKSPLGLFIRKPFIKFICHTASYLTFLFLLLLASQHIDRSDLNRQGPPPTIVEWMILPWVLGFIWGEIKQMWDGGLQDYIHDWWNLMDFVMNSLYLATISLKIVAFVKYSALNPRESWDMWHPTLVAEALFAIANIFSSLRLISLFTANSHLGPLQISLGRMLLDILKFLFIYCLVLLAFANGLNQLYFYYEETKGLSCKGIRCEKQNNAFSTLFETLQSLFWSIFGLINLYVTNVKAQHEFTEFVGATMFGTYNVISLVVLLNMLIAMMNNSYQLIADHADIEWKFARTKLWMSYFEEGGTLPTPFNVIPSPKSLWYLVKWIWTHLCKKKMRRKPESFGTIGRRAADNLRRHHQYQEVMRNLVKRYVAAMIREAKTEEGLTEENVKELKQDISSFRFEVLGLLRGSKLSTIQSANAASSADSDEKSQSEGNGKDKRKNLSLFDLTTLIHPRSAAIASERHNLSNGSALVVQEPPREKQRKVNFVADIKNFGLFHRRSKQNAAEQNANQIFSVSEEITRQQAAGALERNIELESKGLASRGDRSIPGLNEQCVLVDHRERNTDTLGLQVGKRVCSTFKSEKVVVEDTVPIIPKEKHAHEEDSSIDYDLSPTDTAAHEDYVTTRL
TRPC4 inh – inhibitors of mouse TRPC4 channel | Q9QUQ5 | HEK293 TRPC4beta/mu-opioid, DAMGO-evoked Fluo4 calcium flux; stronger effect = lower value | B-score at 10 µM | actives 0.39% (n = 300,000) | AID 2247;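 active = B-score over 3 SD under the library average, no early fluorescence shift, positive overall ratio signal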
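Test system – stable TRPC4beta/mu-opioid receptor HEK293 cells · Probe or stimulus – DAMGO, a submaximal dose followed by a maximal one · Dosing – one concentration per compound · Signal – Fluo4 calcium fluorescence by kinetic imaging, 5 s 1 Hz baseline · Evaluation – per-well B score of integrated baseline-normalized Fluo4 ratio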
TRPC4 agonist – TRPC4 (mouse) channel activation. Q9QUQ5. HEK293 TRPC4beta/mu-opioid, Fluo4 calcium fluorescence; stronger effect = higher value. actives 0.49% (n = 310,000). B-score at 10 µM;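 active = B-score above 5 SD of library B-scores, and initial fluorescence ratio not above library mean plus 5 SD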;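 also: positive B-score marks a calcium rise read as TRPC4 activation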
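Assay system – TRPC4beta and mu-opioid receptor HEK293 stable cells · Measured by – Fluo4 fluorescence, kinetic · Schedule – dye loading 45 min room temperature, 110 s kinetic read · Read-out – B-scored integrated calcium fluorescence ratio · Controls – buffer and maximal DAMGO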
TRPC6 inhibitor – mouse TRPC6 channel inhibition. Q61143. HEK293-TRPC6, membrane potential dye, ACh-evoked depolarization; stronger effect = lower value. B-score at 10 µM. actives 1.1% (n = 310,000). AID 2553;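 active = B-score under library mean minus 3 SD, initial fluorescence not abnormally high, positive integrated signal ratio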;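 also: B-score derived from integrated fluorescence ratio over the kinetic read; more negative B-score means stronger inhibition of depolarization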
TRPC6 act – activates the mouse TRPC6 cation channel | B-score at 10 µM | actives 0.13% (n = 310,000) | AID 2550 | HEK293-TRPC6 membrane potential dye fluorescence; stronger effect = higher value | Q61143;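 active = B-score of the integrated fluorescence ratio above library mean plus 3 SD, and starting fluorescence ratio within library mean plus 5 SD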;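 also: higher score means more depolarization so channel activation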
TRPC4 spec 2 – mouse TRPC4 off-target activity of TRPC6 inhibitors, second screen; shares compounds with TRPC6 inhibitor; HEK293 TRPC4/MOR, membrane potential dye fluorescence; channel activated by saturating DAMGO dose; actives 42% (n = 920); inhibition, % at 10 µM;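 active = compounds whose fluorescence signal differed from control wells by over 3 SD, either direction, in both duplicate plates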
TRPC4 spec – selectivity of TRPC6 inhibitors: effect on mouse TRPC4. shares compounds with TRPC6 inhibitor. HEK293 TRPC4/mu-opioid, membrane potential fluorescence. activity change, negative = inhibition, % at 10 µM. actives 61% (n = 920). AID 2777;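 active = rise or fall in signal beyond 3 SD of buffer-only wells in both replicate plates, either sign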;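 also: integrated kinetic ratio of fluorescence range over baseline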
HEK293 MPD ctr 2-1 – second check of TRPC6 inhibitor effects in parental HEK293 cells. shares compounds with TRPC6 inhibitor. parental HEK293 membrane potential dye fluorescence; maximal acetylcholine challenge after compound addition. signal change vs control, % at 10 µM. actives 31% (n = 920);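 active = membrane potential signal moving either way by over 3 SD of the maximum-effect control, in both duplicate plates, meaning non-specific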
HEK293 MPD ctr-1 – checks TRPC6 inhibitor effects in parental HEK293 cells; shares compounds with TRPC6 inhibitor; membrane potential signal change, % at 10 µM; actives 60% (n = 920); parental HEK293 membrane potential dye fluorescence;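 active = membrane potential signal shifting up or down by more than 3 SD of buffer-only wells, on both duplicate plates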
HEK293 MPD ctr-2 – checks TRPC6 modulator effects in parental HEK293 cells | shares compounds with TRPC6 inhibitor | membrane potential dye fluorescence | membrane potential signal change, % at 10 µM | actives 51% (n = 2,400) | AID 488924;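 active = membrane potential signal moves up or down beyond 5 SD from buffer-only wells, on both duplicate plates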
HEK293 MPD ctr 2-2 – second counter-screen for TRPC6 modulators: effect in parental HEK293 cells. shares compounds with TRPC6 inhibitor. membrane potential dye fluorescence; after compound, maximal acetylcholine stimulation. inhibition, % at 10 µM. actives 14% (n = 2,400);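 active = membrane potential signal drops by more than 5 SD from the mean control signal, in both duplicate plates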;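 also: plate controls were acetylcholine ECmax control wells for no effect and buffer only wells for full effect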
TRPC4 ctr mod – selectivity of TRPC6 modulators against mouse TRPC4 | shares compounds with TRPC6 inhibitor | HEK293 TRPC4/mu-opioid, membrane potential fluorescence | percent change from control (negative = decrease, positive = increase), % at 10 µM | actives 69% (n = 2,400) | AID 488927;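 active = membrane potential signal moved up or down beyond 5 SD of buffer control wells, in both duplicate plates, actives on both sides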;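 also: plate controls were assay buffer wells for no effect and DAMGO maximal-effect wells for full effect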
TRPC4/MOR inh 2 – second check of whether TRPC6 modulators also affect mouse TRPC4; shares compounds with TRPC6 inhibitor; HEK293 TRPC4/mu-opioid, membrane potential dye fluorescence; stimulated with maximal-effect DAMGO; inhibition, % at 10 µM; actives 55% (n = 2,400); AID 488928;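 active = drop in membrane potential signal beyond 5 SD of the control wells in both duplicate plates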;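 also: TRPC4 counter screen for TRPC6 hits run under conditions tuned for TRPC6 not TRPC4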
TRPC6 block conf – confirmation of mouse TRPC6 inhibitors; shares compounds with TRPC6 inhibitor; HEK293-TRPC6, membrane potential dye, ACh-evoked depolarization; inhibition, % at 10 µM; actives 43% (n = 3,300);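 active = fluorescence ratio falls more than 5 SD below the full-stimulation control mean, in both duplicate runs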;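 also: integrated fluorescence ratio of peak minus minimum over baseline after agonist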
TRPC6 act conf – confirmation of mouse TRPC6 activators. shares compounds with TRPC6 inhibitor. HEK293-TRPC6 membrane potential dye fluorescence, FDSS. activation, % at 10 µM. actives 11% (n = 2,800). AID 488961;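 active = ratio signal rise beyond 5 SD above unstimulated control wells' mean, seen in both duplicate runs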;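 also: plate controls were buffer EC0 wells for no effect and acetylcholine ECmax response for full effect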
* = called active by the depositor; i = inactive; . = not tested or not shown.

SMILES	TRPC4 PAM	TRPC4 inh	TRPC4 agonist	TRPC6 inhibitor	TRPC6 act	HEK293 MPD ctr-2	HEK293 MPD ctr 2-2	TRPC4 ctr mod	TRPC4/MOR inh 2	TRPC6 block conf	TRPC6 act conf	others
O=C(Cc1nc2ccccc2[nH]1)c1ccc(Cl)cc1	i	i	i	i	i	.	.	.	.	.	.
CN1CCN(c2nc(-c3cccc([N+](=O)[O-])c3)nc3ccccc23)CC1	i	i	i	-6.1*	i	-206%*	i	-43%*	63%*	54%*	i
N#Cc1cnn(Cc2ccc(Cl)cc2)c1N	i	.	i	i	i	.	.	.	.	.	.
CN1CCc2c1nc1ccccc1c2N (tested in a mixture with another compound)	i	i	i	i	i	.	.	.	.	.	.
COc1ccc(NC(=S)N2CCCC(c3nc4ccc(C)cc4[nH]3)C2)cc1 (centres undefined)	i	i	i	-6.5*	i	i	i	i	i	i	i
c1ccc(-c2nc(NCCCN3CCOCC3)c3ccccc3n2)cc1	i	i	i	-11*	i	-168%*	i	-36%*	68%*	58%*	i
COc1cc(/C=N/NC(=O)c2cc(-c3ccccc3)sc2N)cc(OC)c1OC	i	i	i	-5*	i	i	i	i	53%*	44%*	i
CCn1cnc2cc(NCc3ccncc3)ccc21	i	i	i	i	i	.	.	.	.	.	.
Nc1nc(N2CCCCC2)nc2ccccc12	i	-8*	i	-11*	i	-212%*	i	-42%*	92%*	70%*	i
COc1cc2c(cc1OC)C(C)N(S(=O)(=O)c1ccc(C)cc1)CC2 (centres undefined)	i	i	i	-6.9*	i	.	.	.	.	i	.	TRPC4 spec 2=i;TRPC4 spec=-0.1%*;HEK293 MPD ctr 2-1=i;HEK293 MPD ctr-1=1.0%*
CN(C)/C=C1\Cc2ccccc2C1=O	i	i	i	i	i	.	.	.	.	.	.
Cc1cccc2[nH]c(CCNC(=O)C3CCC(=O)N(CCc4cccc(F)c4)C3)nc12 (centres undefined)	i	i	i	i	i	.	.	.	.	.	.
Cn1ncc(Br)c1NC(=O)c1cc(Cl)cc(Cl)c1	i	i	i	i	i	.	.	.	.	.	.
CCN(CC)CCNc1nc2cc(OC)c(OC)cc2c2nc(-c3ccccc3)nn12	i	i	i	-12*	i	.	.	.	.	76%*	i	TRPC4 spec 2=38%*;TRPC4 spec=-33%*;HEK293 MPD ctr 2-1=32%*;HEK293 MPD ctr-1=-384%*
